{"source": "paper PMC4643417", "about": "(Leukemia & lymphoma, 2015)", "key": {"[1]": {"conditions": "in vivo"}, "[2]": {"tested_on": "patients with previously untreated CLL", "experiment": "Phase 2 randomized three-arm trial: investigator-assessed best response", "format": "in vivo, human", "how_it_was_run": "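Open-label multicenter trial, randomized 1:1:1 and stratified by Binet stage and del(17p)/del(11q) (interphase FISH on marrow aspirates). Rituximab 375 mg/m2 week 1, then 500 mg/m2 weekly weeks 2–8, alone or with oral navitoclax (100 mg daily lead-in week, then 250 mg daily for 12 weeks). Investigator response by updated iwCLL at week 12, then every 12 weeks. ORR (CR+PR) with 95% CI; PFS by Kaplan–Meier.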"}, "[3]": {"tested_on": "patients with CLL, BCL2 protein low or high subgroups", "experiment": "Association of baseline BCL2 protein expression", "format": "in vivo, human", "conditions": "arm A (n = 24) / arms B + C pooled (n = 31)", "how_it_was_run": "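Baseline bone marrow aspirates (optional consent), fresh: intracellular BCL2 staining by flow cytometry at a central lab within 72 h of collection, gated on CD19/CD5-positive CLL cells. Low/high subgroups split at median expression. Rituximab 375 mg/m2 week 1, then 500 mg/m2 weekly weeks 2–8, ± oral navitoclax (100 mg/day lead-in, then 250 mg/day). Odds ratios of objective response by logistic regression.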"}, "[4]": {"tested_on": "patients with previously untreated CLL", "set-up": "species or system human", "conditions": "in vivo"}, "BCL2": {"tested_on": "BCL2", "conditions": "statement in discussion; cited from earlier work"}, "BCLXL": {"tested_on": "BCLXL", "conditions": "statement in discussion; cited from earlier work"}, "[5]": {"tested_on": "patients with relapsed/refractory CLL", "conditions": "phase 1 study, single-agent navitoclax; cited from earlier work"}, "[6]": {"experiment": "Navitoclax plasma pharmacokinetics", "format": "in vivo, human", "conditions": "for AUC / Cmax / Tmax: human, plasma, po"}, "[7]": {"conditions": "ITT population, arm A (n = 40) / arm B (n = 38; navitoclax 12 weeks)"}, "[8]": {"conditions": "patients with del(17p), arm A (n = 11) / arm B (n = 12; navitoclax 12 weeks)"}}}
{"compound": "rituximab", "values": [{"measurement": "Effect of navitoclax on the PK of rituximab", "setting": "[1]", "result": "does not affect the PK of rituximab"}, {"measurement": "Week 8 rituximab concentration, post-infusion", "setting": "[1]", "result": "576 ± 264 (n = 33) μg/mL"}, {"measurement": "Week 8 rituximab concentration, pre-infusion", "setting": "[1]", "result": "296 ± 175 (n = 33) μg/mL"}, {"measurement": "Best response: Missing", "setting": "[2]; [7]", "result": "3 (8) n (%)"}, {"measurement": "Complete response (CR)", "setting": "[2]; [7]", "result": "0 (0) n (%)"}, {"measurement": "Partial response (PR)", "setting": "[2]; [7]", "result": "14 (35) n (%)"}, {"measurement": "Progressive disease", "setting": "[2]; [7]", "result": "2 (5) n (%)"}, {"measurement": "Stable disease", "setting": "[2]; [7]", "result": "21 (53) n (%)"}, {"measurement": "Overall response rate (complete [CR] and partial [PR]), investigator-assessed", "setting": "[2]; arm A / arm B (navitoclax daily for 12 weeks)", "result": 35, "unit": "%"}, {"measurement": "Best response: Missing", "setting": "[2]; [8]", "result": "0 (0) n (%)"}, {"measurement": "Complete response (CR)", "setting": "[2]; [8]", "result": "0 (0) n (%)"}, {"measurement": "Partial response (PR)", "setting": "[2]; [8]", "result": "2 (18) n (%)"}, {"measurement": "Progressive disease", "setting": "[2]; [8]", "result": "1 (9) n (%)"}, {"measurement": "Stable disease", "setting": "[2]; [8]", "result": "8 (73) n (%)"}, {"measurement": "Best response PR", "setting": "[3]", "result": "6 (43%) n (%)"}, {"measurement": "Best response SD or PD", "setting": "[3]", "result": "8 (57%) n (%)"}, {"measurement": "Anemia/worsening of anemia", "setting": "[4]", "result": "2 (5) n (%)"}, {"measurement": "Any AEs", "setting": "[4]", "result": "33 (87) n (%)"}, {"measurement": "Any SAEs", "setting": "[4]", "result": "5 (13) n (%)"}, {"measurement": "Asthenia", "setting": "[4]", "result": "0 (0) n (%)"}, {"measurement": "Chills", "setting": "[4]", "result": "0 (0) n (%)"}, {"measurement": "Diarrhea", "setting": "[4]", "result": "0 (0) n (%)"}, {"measurement": "GI and abdominal pain", "setting": "[4]", "result": "0 (0) n (%)"}, {"measurement": "Grade 5 AEs", "setting": "[4]", "result": 3, "unit": "%"}, {"measurement": "Hyperbilirubinemia", "setting": "[4]", "result": "0 (0) n (%)"}, {"measurement": "Leukopenia", "setting": "[4]", "result": "1 (3) n (%)"}, {"measurement": "Liver enzyme increase", "setting": "[4]", "result": "0 (0) n (%)"}, {"measurement": "Neutropenia", "setting": "[4]", "result": "3 (8) n (%)"}, {"measurement": "Patients who withdrew from study due to AEs", "setting": "[4]", "result": "0 [0%] n [%]"}, {"measurement": "Respiratory tract infection", "setting": "[4]", "result": "3 (8) n (%)"}, {"measurement": "Thrombocytopenia", "setting": "[4]", "result": "0 (0) n (%)"}, {"measurement": "Vascular hypertensive disorders (hypertension)", "setting": "[4]", "result": "0 (0) n (%)"}]}
{"compound": "CC1(C)CCC(CN2CCN(c3ccc(C(=O)NS(=O)(=O)c4ccc(NCC5CCOCC5)c([N+](=O)[O-])c4)c(Oc4cnc5[nH]ccc5c4)c3)CC2)=C(c2ccc(Cl)cc2)C1", "note": "[ABT-199]", "values": [{"measurement": "Affinity for BCL2", "setting": "BCL2", "result": "very high affinity"}, {"measurement": "BCLXL inhibition", "setting": "BCLXL", "result": "effectively no BCLXL inhibition"}]}
{"compound": "CC1(C)CCC(c2ccc(Cl)cc2)=C(CN2CCN(c3ccc(C(=O)NS(=O)(=O)c4ccc(N[C@H](CCN5CCOCC5)CSc5ccccc5)c(S(=O)(=O)C(F)(F)F)c4)cc3)CC2)C1", "note": "[navitoclax]", "values": [{"measurement": "Overall response rate (ORR)", "setting": "[5]", "result": 35, "unit": "%"}, {"measurement": "Discontinuation of navitoclax due to hyperbilirubinemia", "setting": "[4]; human", "result": 1, "unit": "n"}, {"measurement": "Discontinuation of navitoclax due to neutropenia", "setting": "[4]; human", "result": 1, "unit": "n"}, {"measurement": "Discontinuation of navitoclax due to pain", "setting": "[4]; human", "result": 1, "unit": "n"}, {"measurement": "Discontinuation of navitoclax due to reaction to the infusion of rituximab", "setting": "[4]; human", "result": 1, "unit": "n"}, {"measurement": "Discontinuation of navitoclax due to serum sickness", "setting": "[4]; human", "result": 1, "unit": "n"}, {"measurement": "Discontinuation of navitoclax due to thrombocytopenia", "setting": "[4]; human", "result": 1, "unit": "n"}, {"measurement": "Patients who discontinued navitoclax due to an AE, total", "setting": "[4]; human", "result": 12, "unit": "patients"}, {"measurement": "Incidence of SAEs compared to patients treated with rituximab alone", "setting": "[4]", "result": "not increased"}, {"measurement": "Reports of bleeding", "setting": "[4]", "result": "a single AE of self-limited epistaxis"}, {"measurement": "Time of maximum navitoclax concentration (Cmax) after oral administration", "setting": "[6]", "result": "approximately 6 h"}, {"measurement": "AUC", "setting": "[6]; 100 mg", "result": "10500 ± 4100", "unit": "ng·h/mL"}, {"measurement": "Cmax", "setting": "[6]; 100 mg", "result": "2300 ± 900", "unit": "ng/mL"}, {"measurement": "Tmax", "setting": "[6]; 100 mg", "result": 6, "unit": "h"}, {"measurement": "AUC", "setting": "[6]; 250 mg", "result": "61200 ± 31200", "unit": "ng·h/mL"}, {"measurement": "Cmax", "setting": "[6]; 250 mg", "result": "3700 ± 2000", "unit": "ng/mL"}, {"measurement": "Tmax", "setting": "[6]; 250 mg", "result": 6.1, "unit": "h"}]}
